# Data published in ChEMBL document CHEMBL1144035, “Synthesis, cytostatic and anti-HCV activity of 6-(N-substituted aminomethyl)-, 6-(O-substituted hydroxymethyl)- and 6-(S-substituted sulfanylmethyl)purine nucleosides” (Bioorg Med Chem, 2008).
# Calls of active or inactive are those of the source. No cut-off for these calls is given here.
# Columns and labels:
# L1210 = test: Cytostatic activity in mouse L1210 cells assessed as inhibition of cell growth after 72 hrs; assay type: functional, cell-based; conditions: for IC50: L1210, 72 h
# In short: (§1)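 Cultures from ATCC lines: mouse leukaemia L1210 (CCL 219), human promyelocytic leukaemia HL60 (CCL 240) and human T-lymphoblastoid CCRF-CEM (CCL 119). Growth inhibition was estimated from the cell count in a haematological analyzer (haemocytometer).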
# CCRF-CEM [1] = test: Cytostatic activity in human CCRF-CEM cells assessed as inhibition of cell growth after 72 hrs; assay type: functional, cell-based; in short: as §1
# HeLa = test: Cytostatic activity in human HeLa S3 cells assessed as inhibition of cell growth after 48 hrs by XTT assay; assay type: functional, cell-based
# Hepatitis C virus = test: Antiviral activity against Hepatitis C virus 1b after 3 days; assay type: functional, organism-based, Hepacivirus hominis; conditions: genotype 1b, 72 h
# [2] = Cytotoxicity against human Huh7 cells after 3 days by MTT method; assay type: functional; conditions: Huh-7, 72 h
# In short: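 Cellular toxicity was read by MTT in Huh-7 cells carrying the con-1 HCV replicon, in duplicate (N = 2).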
# MT4 = test: Cytotoxicity against human MT4 cells after 4 days; assay type: functional; conditions: MT4, 96 h
# In short: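 Cellular toxicity was measured in MT-4 cells, N = 2.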
# HL-60 [3] = test: Cytostatic activity in human HL60 cells assessed as inhibition of cell growth after 72 hrs; assay type: functional, cell-based; conditions: for IC50: HL-60, 72 h; in short: as §1
# HL-60 [4] = test: Cytostatic activity in human HL60 cells assessed as inhibition of cell growth after 72 hrs by XTT assay; assay type: functional, cell-based; conditions: HL-60, 72 h
# CCRF-CEM [5] = test: Cytostatic activity in human CCRF-CEM cells assessed as inhibition of cell growth after 72 hrs by XTT assay; assay type: functional, cell-based
EC50 (Hepatitis C virus) [µM],IC50 (L1210) [µM],IC50 (HL-60 [3]) [µM],IC50 (HL-60 [4]) [µM],IC50 (CCRF-CEM [1]) [µM],IC50 (CCRF-CEM [5]) [µM],SMILES,Activity (L1210),Activity (CCRF-CEM [1]),Activity (HeLa),CC50 [2] [µM],CC50 (MT4) [µM],Activity (HL-60 [3])
44,–,–,–,–,–,OC[C@H]1O[C@@H](n2cnc3c(CSc4ccccn4)ncnc32)[C@H](O)[C@@H]1O,inactive,inactive,inactive,> 100,> 100,inactive
> 100,–,–,–,–,–,OC[C@H]1O[C@@H](n2cnc3c(CSc4ccccc4)ncnc32)[C@H](O)[C@@H]1O,inactive,inactive,inactive,> 100,–,inactive
> 250,–,12,14.3,16.6,10.8,OC[C@H]1O[C@@H](n2cnc3c(COc4ccccn4)ncnc32)[C@H](O)[C@@H]1O,inactive,–,inactive,> 250,–,–
> 100,–,–,–,–,–,O=c1ccn(Cc2ncnc3c2ncn3[C@@H]2O[C@H](CO)[C@@H](O)[C@H]2O)cc1,inactive,inactive,inactive,> 100,–,inactive
> 100,–,–,–,–,–,CC(=O)N(Cc1ncnc2c1ncn2[C@@H]1O[C@H](CO)[C@@H](O)[C@H]1O)C1CC1,inactive,inactive,inactive,> 100,–,inactive
> 100,–,–,–,–,–,OC[C@H]1O[C@@H](n2cnc3c(CSc4nc5ccccc5s4)ncnc32)[C@H](O)[C@@H]1O,inactive,inactive,inactive,> 100,–,inactive
186,–,13,–,–,–,OC[C@H]1O[C@@H](n2cnc3c(CN4CCOCC4)ncnc32)[C@H](O)[C@@H]1O,inactive,inactive,inactive,> 250,–,–
62,–,–,–,–,–,OC[C@H]1O[C@@H](n2cnc3c(Cn4cccn4)ncnc32)[C@H](O)[C@@H]1O,inactive,inactive,inactive,> 250,48,inactive
39,–,3.5,1.2,–,–,OC[C@H]1O[C@@H](n2cnc3c(CS)ncnc32)[C@H](O)[C@@H]1O,inactive,inactive,inactive,54,–,–
> 100,–,–,–,–,–,OC[C@H]1O[C@@H](n2cnc3c(COc4ccccc4)ncnc32)[C@H](O)[C@@H]1O,inactive,–,inactive,> 100,–,inactive

# Further lines, the compound ahead of its results:
SMILES,EC50 (Hepatitis C virus) [µM],IC50 (L1210) [µM],IC50 (HL-60 [3]) [µM],IC50 (HL-60 [4]) [µM],IC50 (CCRF-CEM [1]) [µM],IC50 (CCRF-CEM [5]) [µM],Activity (L1210),Activity (CCRF-CEM [1]),Activity (HeLa),CC50 [2] [µM],CC50 (MT4) [µM],Activity (HL-60 [3])
CC(C)N(Cc1ncnc2c1ncn2[C@@H]1O[C@H](CO)[C@@H](O)[C@H]1O)C(C)C,3,17,13,–,–,–,–,inactive,inactive,18,–,–
CC(=O)N(Cc1ccccc1)Cc1ncnc2c1ncn2[C@@H]1O[C@H](CO)[C@@H](O)[C@H]1O,> 100,–,–,–,–,–,inactive,inactive,inactive,> 100,–,inactive
OC[C@H]1O[C@@H](n2cnc3c(CN4CCSC4)ncnc32)[C@H](O)[C@@H]1O,7,7.8,5.2,3.12,19.6,–,–,–,inactive,21,–,–
OC[C@H]1O[C@@H](n2cnc3c(CN4CCCCC4)ncnc32)[C@H](O)[C@@H]1O,42,12.2,6.9,–,–,–,–,inactive,inactive,87,–,–
C[C@@]1(O)[C@H](O)[C@@H](CO)O[C@H]1n1cnc2c(N)ncnc21,0.23,–,–,–,–,–,–,–,inactive,> 100,–,–
CC(=O)NNCc1ncnc2c1ncn2[C@@H]1O[C@H](CO)[C@@H](O)[C@H]1O,65,–,6.6,11.4,18,10.3,inactive,–,inactive,> 250,–,–
OCc1ncnc2c1ncn2[C@@H]1O[C@H](CO)[C@@H](O)[C@H]1O,–,–,0.01,–,0.15,–,–,–,inactive,–,–,–
O=C(O)CNCc1ncnc2c1ncn2[C@@H]1O[C@H](CO)[C@@H](O)[C@H]1O,87,–,–,–,–,–,inactive,inactive,inactive,> 100,–,inactive
O=c1ccccn1Cc1ncnc2c1ncn2[C@@H]1O[C@H](CO)[C@@H](O)[C@H]1O,91,–,–,–,–,–,inactive,inactive,inactive,> 100,–,inactive
CN(C)Cc1ncnc2c1ncn2[C@@H]1O[C@H](CO)[C@@H](O)[C@H]1O,41,5.1,4,–,–,–,–,inactive,inactive,> 100,–,–
CC(=O)N(Cc1ncnc2c1ncn2[C@H]1C[C@H](O)[C@@H](CO)O1)C1CCCCC1,20,–,–,–,–,–,inactive,inactive,inactive,> 100,> 100,inactive
CC(=O)N(Cc1ncnc2c1ncn2[C@@H]1O[C@H](CO)[C@@H](O)[C@H]1O)C1CCCCC1,> 100,–,–,–,–,–,inactive,inactive,inactive,> 100,–,inactive
O=C1CCCN1Cc1ncnc2c1ncn2[C@@H]1O[C@H](CO)[C@@H](O)[C@H]1O,14,–,–,–,–,–,inactive,inactive,inactive,45,–,inactive
O=c1[nH]c(=O)n([C@H]2C[C@H](O)[C@@H](CO)O2)cc1F [FLOXURIDINE],–,0.012,–,–,–,–,–,–,inactive,–,–,–
CN(Cc1ccccc1)Cc1ncnc2c1ncn2[C@@H]1O[C@H](CO)[C@@H](O)[C@H]1O,9,4.8,5.6,2.4,20.3,–,–,–,inactive,9,–,–
CC(=O)N(C)Cc1ncnc2c1ncn2[C@@H]1O[C@H](CO)[C@@H](O)[C@H]1O,> 100,–,–,–,–,–,inactive,inactive,inactive,> 100,–,inactive
OC[C@H]1O[C@@H](n2cnc3c(CS)ncnc32)C[C@@H]1O,20,–,–,–,–,–,inactive,inactive,inactive,41,–,inactive
O=C(O)CSCc1ncnc2c1ncn2[C@@H]1O[C@H](CO)[C@@H](O)[C@H]1O,> 100,–,–,–,–,–,inactive,inactive,inactive,> 100,–,inactive
